Data from ChEMBL document CHEMBL5550111, “Design, synthesis and biological evaluation of aryloxy thiophosphoramidate triesters of anticancer nucleoside analogues” (Bioorg Med Chem, 2024).

Experiments:
[1] = test system: HepG2; assay: Cytotoxicity against human HepG2 cells assessed as maximum inhibition of cell viability upto 198 uM incubated for 72 hrs by MTS assay relative to control; assay type: functional; conditions: up to 198 µM
Procedure, shortened: (§1)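 Cells seeded at 0.5 to 100 × 10^3 per well the day before drug addition, then exposed to compound for 72 h. MTS added afterwards, with a further 4 h at 37 °C, and absorbance read. Tested in duplicate at 9 serial 3.16-fold dilutions, top concentration 198 μM. MI% is the maximum inhibition of viability across the tested range.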

[2] = test system: MIA PaCa-2; assay: Cytotoxicity against human MIA PaCa-2 cells assessed as inhibition of cell viability incubated for 72 hrs by MTS assay; assay type: functional, cell-based; conditions: MIA PaCa-2, 72 h
Procedure, shortened: (§2)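 Cells seeded at 0.5 to 100 × 10^3 per well the day before treatment, then exposed for 72 h to 9 serial concentrations (3.16-fold dilutions, top 198 μM), in duplicate. MTS added for a final 4 h at 37 °C and absorbance read. IC50 is the concentration giving 50% loss of viability. MI% is the maximum inhibition over the tested range.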

[3] = test system: 5637; assay: Cytotoxicity against human 5637 cells assessed as maximum inhibition of cell viability upto 198 uM incubated for 72 hrs by MTS assay relative to control; assay type: functional; conditions: up to 198 µM; procedure, shortened: as §1
[4] = test system: COLO 205; assay: Cytotoxicity against human COLO 205 cells assessed as maximum inhibition of cell viability upto 198 uM incubated for 72 hrs by MTS assay relative to control; assay type: functional; conditions: up to 198 µM; procedure, shortened: as §1
[5] = test system: HT-29; assay: Cytotoxicity against human HT-29 cells assessed as maximum inhibition of cell viability upto 198 uM incubated for 72 hrs by MTS assay relative to control; assay type: functional; conditions: up to 198 µM; procedure, shortened: as §1
[6] = Cytotoxicity against human T24/83 cells assessed as maximum inhibition of cell viability upto 198 uM incubated for 72 hrs by MTS assay relative to control; assay type: functional; conditions: up to 198 µM; procedure, shortened: as §1
[7] = test system: MOLT-4; assay: Cytotoxicity against human MOLT-4 cells assessed as inhibition of cell viability incubated for 72 hrs by MTS assay; assay type: functional, cell-based; conditions: MOLT-4, 72 h; procedure, shortened: as §2
[8] = test system: HT-29; assay: Cytotoxicity against human HT-29 cells assessed as inhibition of cell viability incubated for 72 hrs by MTS assay; assay type: functional, cell-based; conditions: HT-29, 72 h; procedure, shortened: as §2
[9] = test system: K562; assay: Cytotoxicity against human K562 cells assessed as maximum inhibition of cell viability upto 198 uM incubated for 72 hrs by MTS assay relative to control; assay type: functional; conditions: up to 198 µM; procedure, shortened: as §1
[10] = test system: MCF7; assay: Cytotoxicity against human MCF7 cells assessed as inhibition of cell viability incubated for 72 hrs by MTS assay; assay type: functional, cell-based; conditions: MCF7, 72 h
[11] = test system: MCF7; assay: Cytotoxicity against human MCF7 cells assessed as maximum inhibition of cell viability upto 198 uM incubated for 72 hrs by MTS assay relative to control; assay type: functional; conditions: up to 198 µM; procedure, shortened: as §1
[12] = test system: A498; assay: Cytotoxicity against human A498 cells assessed as maximum inhibition of cell viability upto 198 uM incubated for 72 hrs by MTS assay relative to control; assay type: functional; conditions: up to 198 µM; procedure, shortened: as §1
[13] = test system: MDA-MB-231; assay: Cytotoxicity against human MDA-MB-231 cells assessed as maximum inhibition of cell viability upto 198 uM incubated for 72 hrs by MTS assay relative to control; assay type: functional; conditions: up to 198 µM; procedure, shortened: as §1
[14] = test system: PC-3; assay: Cytotoxicity against human PC-3 cells assessed as maximum inhibition of cell viability upto 198 uM incubated for 72 hrs by MTS assay relative to control; assay type: functional; conditions: up to 198 µM; procedure, shortened: as §1
[15] = test system: HepG2; assay: Cytotoxicity against human HepG2 cells assessed as inhibition of cell viability incubated for 72 hrs by MTS assay; assay type: functional, cell-based; conditions: HepG2, 72 h; procedure, shortened: as §2
[16] = test system: MOLT-4; assay: Cytotoxicity against human MOLT-4 cells assessed as maximum inhibition of cell viability upto 198 uM incubated for 72 hrs by MTS assay relative to control; assay type: functional; conditions: up to 198 µM; procedure, shortened: as §1
[17] = test system: 5637; assay: Cytotoxicity against human 5637 cells assessed as inhibition of cell viability incubated for 72 hrs by MTS assay; assay type: functional, cell-based; conditions: Homo sapiens, 5637, 72 h; procedure, shortened: as §2
[18] = test system: HL-60; assay: Cytotoxicity against human HL-60 cells assessed as maximum inhibition of cell viability upto 198 uM incubated for 72 hrs by MTS assay relative to control; assay type: functional; conditions: up to 198 µM; procedure, shortened: as §1
[19] = test system: KG-1; assay: Cytotoxicity against human KG-1 cells assessed as maximum inhibition of cell viability upto 198 uM incubated for 72 hrs by MTS assay relative to control; assay type: functional; conditions: up to 198 µM; procedure, shortened: as §1
[20] = test system: HL-60; assay: Cytotoxicity against human HL-60 cells assessed as inhibition of cell viability incubated for 72 hrs by MTS assay; assay type: functional, cell-based; conditions: HL-60, 72 h; procedure, shortened: as §2
[21] = test system: COLO 205; assay: Cytotoxicity against human COLO 205 cells assessed as inhibition of cell viability incubated for 72 hrs by MTS assay; assay type: functional, cell-based; conditions: COLO 205, 72 h; procedure, shortened: as §2
[22] = test system: MDA-MB-231; assay: Cytotoxicity against human MDA-MB-231 cells assessed as inhibition of cell viability incubated for 72 hrs by MTS assay; assay type: functional, cell-based; conditions: MDA-MB-231, 72 h; procedure, shortened: as §2
[23] = test system: K562; assay: Cytotoxicity against human K562 cells assessed as inhibition of cell viability incubated for 72 hrs by MTS assay; assay type: functional, cell-based; conditions: K562, 72 h; procedure, shortened: as §2
[24] = Cytotoxicity against human T24/83 cells assessed as inhibition of cell viability incubated for 72 hrs by MTS assay; assay type: functional, cell-based; conditions: T24/83, 72 h; procedure, shortened: as §2
[25] = test system: RL; assay: Cytotoxicity against human RL cells assessed as maximum inhibition of cell viability upto 198 uM incubated for 72 hrs by MTS assay relative to control; assay type: functional; conditions: up to 198 µM; procedure, shortened: as §1
[26] = test system: A498; assay: Cytotoxicity against human A498 cells assessed as inhibition of cell viability incubated for 72 hrs by MTS assay; assay type: functional, cell-based; conditions: A498, 72 h; procedure, shortened: as §2
[27] = Cytotoxicity against human ACHN-luc2 cells assessed as inhibition of cell viability incubated for 72 hrs by MTS assay; assay type: functional, cell-based; conditions: ACHN-luc2, 72 h; procedure, shortened: as §2
[28] = Cytotoxicity against human ACHN-luc2 cells assessed as maximum inhibition of cell viability upto 198 uM incubated for 72 hrs by MTS assay relative to control; assay type: functional; conditions: up to 198 µM; procedure, shortened: as §1
[29] = test system: CAKI-2; assay: Cytotoxicity against human CAKI-2 cells assessed as inhibition of cell viability incubated for 72 hrs by MTS assay; assay type: functional, cell-based; conditions: CAKI-2, 72 h; procedure, shortened: as §2
[30] = test system: KG-1; assay: Cytotoxicity against human KG-1 cells assessed as inhibition of cell viability incubated for 72 hrs by MTS assay; assay type: functional, cell-based; conditions: KG-1, 72 h; procedure, shortened: as §2
[31] = test system: RL; assay: Cytotoxicity against human RL cells assessed as inhibition of cell viability incubated for 72 hrs by MTS assay; assay type: functional, cell-based; procedure, shortened: as §2
[32] = test system: PC-3; assay: Cytotoxicity against human PC-3 cells assessed as inhibition of cell viability incubated for 72 hrs by MTS assay; assay type: functional, cell-based; conditions: PC-3, 72 h; procedure, shortened: as §2
[33] = test system: CAKI-2; assay: Cytotoxicity against human CAKI-2 cells assessed as maximum inhibition of cell viability upto 198 uM incubated for 72 hrs by MTS assay relative to control; assay type: functional; conditions: up to 198 µM; procedure, shortened: as §1
[34] = test system: MIA PaCa-2; assay: Cytotoxicity against human MIA PaCa-2 cells assessed as maximum inhibition of cell viability upto 198 uM incubated for 72 hrs by MTS assay relative to control; assay type: functional; conditions: up to 198 µM; procedure, shortened: as §1

Nc1ncnc2c1ncn2[C@@H]1O[C@H](CO)C[C@H]1O [CORDYCEPIN]
Imax [1]: 71%
IC50 [2]: 76.8 µM
Imax [3]: 44%
Imax [4]: 24%
Imax [5]: 90%
Imax [6]: 96%
IC50 [7]: 85.3 µM
IC50 [8]: 26.3 µM
Imax [9]: 70%
IC50 [10]: 45.9 µM
Imax [11]: 93%
Imax [12]: 18%
Imax [13]: 59%
Imax [14]: 70%
IC50 [15]: 77.2 µM
Imax [16]: 77%
IC50 [17]: 71.6 µM
Imax [18]: 57%
Imax [19]: 92%
IC50 [20]: 145 µM
IC50 [21]: 108 µM
IC50 [22]: 78.6 µM
IC50 [23]: 94.4 µM
IC50 [24]: 99.1 µM
Imax [25]: 4%
IC50 [26]: 85.4 µM
IC50 [27]: 77 µM
Imax [28]: 14%
IC50 [29]: 94.2 µM
IC50 [30]: 89 µM
IC50 [31]: 135 µM
IC50 [32]: 85.3 µM
Imax [33]: 25%
Imax [34]: 87%

C[C@H](NP(=O)(OC[C@@H]1C[C@@H](O)[C@H](n2cnc3c(N)ncnc32)O1)Oc1ccccc1)C(=O)OCc1ccccc1 (stereo partly drawn) [FOSDESDENOSINE SIPALABENAMIDE]
Imax [1]: 80%
IC50 [2]: 7.41 µM
Imax [3]: 100%
Imax [4]: 87%
Imax [5]: 96%
Imax [6]: 92%
IC50 [7]: 4.67 µM
IC50 [8]: 9.47 µM
Imax [9]: 83%
IC50 [10]: 3.69 µM
Imax [11]: 90%
Imax [12]: 82%
Imax [13]: 79%
Imax [14]: 74%
IC50 [15]: 25.2 µM
Imax [16]: 96%
IC50 [17]: 47.5 µM
Imax [18]: 101%
Imax [19]: 92%
IC50 [20]: 38.4 µM
IC50 [21]: 27.8 µM
IC50 [22]: 19.4 µM
IC50 [23]: 10.3 µM
IC50 [24]: 31.4 µM
Imax [25]: 94%
IC50 [26]: 58.1 µM
IC50 [27]: 112 µM
Imax [28]: 62%
IC50 [29]: 102 µM
IC50 [30]: 23.5 µM
IC50 [31]: 34.6 µM
IC50 [32]: 51.2 µM
Imax [33]: 78%
Imax [34]: 95%
